Experimental data reported in ChEMBL document CHEMBL4665791 (J Med Chem, 2020).

Legend:
[1] = Cytotoxicity against human iPSC-derived neurons assessed as decrease in SNAP25 signal; assay type: tissue-based; settings: induced pluripotent stem cell-derived neuron
[2] = Cytotoxicity against human iPSC-derived neurons assessed as effect on cell-rounding; assay type: tissue-based; settings: induced pluripotent stem cell-derived neuron
HEK293 [3] = assay: Cytotoxicity against HEK293 cells assessed inhibition of cell proliferation after 24 hrs by MTT assay; assay type: cell-based; settings: Homo sapiens, HEK293, 24 h
In short: (§1)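 HEK293T cells in DMEM with 10% FBS and 1% Pen Strep were seeded at 5,000 cells/well and left 24 h at 37 °C, 5% CO2. Compounds were then added as 2-fold dilutions from 100 to 3.13 μM (1% DMSO) for 24 h. MTT was added for 4 h, and formazan was dissolved in acidified isopropanol. A570 was read with 630 nm background subtracted, normalized to DMSO control, and fitted with a four-parameter curve for IC50.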

HEK293 [4] = assay: Cytotoxicity against HEK293 cells assessed inhibition of cell proliferation up to 100 uM after 24 hrs by MTT assay; assay type: cell-based; settings: human, hek293, 24 h; in short: as §1

CS(=O)(=O)SCCCCCCCN(O)C(=O)/C=C/c1ccc(Cl)cc1Cl
Activity [1]: Non-Toxic
Activity [2]: Non-Toxic

CS(=O)(=O)SCCCCCCN(O)C(=O)/C=C/c1ccc(Cl)cc1Cl
Activity [1]: Non-Toxic
Activity [2]: Non-Toxic
IC50 (HEK293 [3]): 60 µM

CS(=O)(=O)SCCCCCNC(=O)CC(CC(=O)NO)c1ccc(Cl)cc1Cl (configuration not stated)
Activity [1]: Toxic
Activity [2]: Toxic

CS(=O)(=O)SCCCNC(=O)CC(CC(=O)NO)c1ccc(Cl)cc1Cl (configuration not stated)
Activity [1]: Toxic
Activity [2]: Toxic
Activity (HEK293 [4]): Non-Toxic

CS(=O)(=O)SCCCCCCNC(=O)CC(CC(=O)NO)c1ccc(Cl)cc1Cl (configuration not stated)
Activity [1]: Toxic
Activity [2]: Toxic

CCCCCNC(=O)CC(CC(=O)NO)c1ccc(Cl)cc1Cl (configuration not stated)
Activity (HEK293 [4]): Non-Toxic

CS(=O)(=O)SCCCCCN(O)C(=O)/C=C/c1ccc(Cl)cc1Cl
Activity [1]: Non-Toxic
Activity [2]: Non-Toxic

CS(=O)(=O)SCCCCNC(=O)CC(CC(=O)NO)c1ccc(Cl)cc1Cl (configuration not stated)
Activity [1]: Toxic
Activity [2]: Toxic
